DNMT1 inh – human DNMT1 methyltransferase inhibitors, primary screen, biochemical, molecular beacon, fluorescence, HinP1I cleavage, uHTS. DNA (cytosine-5)-methyltransferase 1 (Homo sapiens), P26358. inhibition (reported as % activation of signal), % at 10 µM. actives 0.83% (n = 360,000). AID 588458, 2011; in the data active means inhibition above about 50%
SUMO1 PPI mod – modulators of SUMO1 protein-protein interactions, primary screen, biochemical, uHTS | inhibition, % at 20 µM | Small ubiquitin-related modifier 1 (Homo sapiens), P63165 | SUMO1 binding to a labelled peptide, TR-FRET, 1 h | actives 0.33% (n = 360,000); in the data active means inhibition above about 37%
SUMO HTRF inh – inhibitors of in vitro SUMOylation cascade, primary screen, biochemical, HTRF, uHTS; HTRF SUMOylation assay, SAE1/SAE2 + UBC9; AID 2006, 2009; SUMO-conjugating enzyme UBC9 (Homo sapiens), P63279; actives 0.36% (n = 290,000); inhibition, % at 35 µM; in the data active means inhibition above about 50%, passing the limit was not always enough
Target sequence (P63279 whole entry, looked up): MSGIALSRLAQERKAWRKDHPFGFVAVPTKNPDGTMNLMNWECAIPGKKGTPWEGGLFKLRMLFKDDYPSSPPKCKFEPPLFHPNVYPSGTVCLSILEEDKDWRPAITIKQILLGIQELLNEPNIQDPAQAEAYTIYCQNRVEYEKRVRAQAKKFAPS
STEP inh – STEP phosphatase inhibitors, primary screen, biochemical, fluorescence intensity, uHTS. recombinant STEP, OMFP fluorogenic substrate. inhibition, % at 20 µM. actives 0.25% (n = 360,000). AID 588621, 2011;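 active means inhibition at 20 µM, scaled per plate between control wells, above about 37%, limit read from the data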
Target sequence (P54829 whole entry, looked up): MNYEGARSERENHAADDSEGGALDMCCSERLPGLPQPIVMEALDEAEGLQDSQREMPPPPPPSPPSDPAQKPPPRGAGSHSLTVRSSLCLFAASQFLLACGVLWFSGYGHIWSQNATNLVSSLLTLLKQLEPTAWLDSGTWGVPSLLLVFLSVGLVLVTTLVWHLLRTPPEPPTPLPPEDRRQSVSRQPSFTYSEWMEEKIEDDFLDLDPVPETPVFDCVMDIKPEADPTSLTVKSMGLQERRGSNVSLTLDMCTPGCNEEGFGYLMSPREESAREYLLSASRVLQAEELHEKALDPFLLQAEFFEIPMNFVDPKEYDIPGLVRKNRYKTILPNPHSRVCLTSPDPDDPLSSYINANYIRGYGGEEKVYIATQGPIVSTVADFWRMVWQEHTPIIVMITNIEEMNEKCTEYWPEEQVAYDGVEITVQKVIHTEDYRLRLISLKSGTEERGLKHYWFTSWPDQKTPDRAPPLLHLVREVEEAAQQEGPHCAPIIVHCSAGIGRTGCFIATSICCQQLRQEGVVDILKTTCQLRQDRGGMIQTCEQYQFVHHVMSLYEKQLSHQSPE
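Assay system: isolated STEP enzyme. Buffer or medium: pH 6.0 Bis-Tris with DTT and Tween 20. Also added: fluorogenic phosphatase substrate OMFP at 25 µM final. Dosing: 20 µM, 1% DMSO. Timing: 20 min reaction, room temperature, in the dark. Measured by: fluorescence intensity, excitation 480 nm, emission 540 nm. Evaluation: normalized % inhibition.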
LMPTP block – LMPTP phosphatase inhibitors, primary screen, biochemical, fluorescence intensity, uHTS | inhibition, % at 20 µM | AID 651560, 2012 | actives 0.22% (n = 360,000) | recombinant LMPTP-A, OMFP fluorogenic substrate;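 active means compounds that cut the enzyme signal by at least half of the control window in the single-dose screen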
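Test system – LMPTP-A enzyme · Amount – LMPTP-A at 0.625 nM final in the reaction · Buffer or medium – Bis-Tris pH 6.0, DTT, detergent · Reagent – OMFP 400 µM · Doses – single 20 µM dose · Schedule – reaction 50 min, room temperature, dark · Detection – fluorescence intensity of OMFP turnover product · Evaluation – percent inhibition versus substrate-only and uninhibited controls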
Scp-1 inhibitor – Scp-1 phosphatase inhibitors, primary screen, biochemical, colorimetric, uHTS; Carboxy-terminal domain RNA polymerase II polypeptide A small phosphatase 1 (Homo …; Recombinant Scp1, phosphopeptide, malachite green phosphate absorbance; actives 0.88% (n = 340,000); AID 493091, 2011; inhibition, % at 20 µM;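 active means inhibition above about 50% at 20 µM, limit read from the data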
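Times: enzyme reaction 45 min at room temperature, colour 5 min, stabilisation 30 min. Material: SCP-1 catalytic fragment, aa 76-261. Medium: Acidic Tris acetate buffer with magnesium and detergent. Signal: colorimetric free-phosphate detection, absorbance 630 nm. Read-out basis: % inhibition of SCP-1 phosphate liberation. Reagent: Phosphorylated 17-residue peptide substrate.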
Scp1 confirm – Scp-1 phosphatase inhibitors, retest, confirmation, biochemical, colorimetric, single concentration. shares compounds with Scp-1 inhibitor. recombinant SCP-1 catalytic domain, phosphate release, malachite green absorbance. inhibition, % at 20 µM. actives 61% (n = 2,500). AID 540281, 2011
Scp-1 MG ctr – colorimetric readout interference by compounds, confirmation, artefact control for Scp-1 inhibitor project, biochemical, single concentration. Colorimetric interference counterscreen, malachite green absorbance 630 nm. 2,500 tested, under 10 active. shares compounds with Scp-1 inhibitor. apparent inhibition (interference), % at 20 µM;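 further: compounds added after enzyme reaction finished so only phosphate colour detection is probed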
Scp1 DSF – Scp-1 binding by thermal shift, confirmation, orthogonal assay for Scp-1 inhibitor project, biophysical, differential scanning fluorimetry; shares compounds with Scp-1 inhibitor; Recombinant SCP1, Sypro Orange thermal shift Tm; thermal shift relative to vanadate control, % at 40 µM; actives 25% (n = 1,500);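 active means substances whose mean melting-temperature shift, as a percentage of the reference inhibitor's shift, reaches about 5.3%, limit read from the data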
Large screens that a line does not name were inactive (follow-up assays come after a bar, where shown). In the library only some 1.9% were active in any assay of this set; here they are far more common.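 How the source made its calls, unless noted: active means inhibition of at least 30% at 20 µM; inactive means the rest.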

O=C(N/C=C/c1ccco1)OCc1ccccc1	none
CC1(C(=O)NS(=O)(=O)c2cccc(F)c2)CCN1C(=O)CC1CCCC1 (stereo not drawn)	none (no result: SUMO HTRF inh, Scp-1 inhibitor)
Cc1ccc(N=C2NC(=O)S/C2=C\c2ccco2)cc1	LMPTP block 63, Scp-1 inhibitor 97 | Scp1 confirm 57 | Scp-1 MG ctr inactive | Scp1 DSF inactive
CN(C)S(=O)(=O)c1ccc(Cl)c(NC(=O)COC(=O)/C=C/c2ccco2)c1	Scp-1 inhibitor 69 | Scp1 confirm 46 | Scp-1 MG ctr inactive | Scp1 DSF inactive
Cc1nnc2ccc(-c3ccc(NC(=O)c4ccco4)cc3)nn12	SUMO1 PPI mod 52, Scp-1 inhibitor 89 | Scp1 confirm inactive | Scp-1 MG ctr inactive
CN(C)CCOc1ccccc1-c1ccccc1	Scp-1 inhibitor 76 | Scp1 confirm inactive | Scp-1 MG ctr inactive
COc1ccc(S(=O)(=O)N2CCOCC2)cc1NC(=O)COC(=O)c1oc2ccccc2c1C	none (no result: SUMO HTRF inh)
O=C1CNC(=O)/C1=C\N1CCN(C(c2ccccc2)c2ccccc2)CC1	Scp-1 inhibitor 55.5 | Scp1 confirm inactive | Scp-1 MG ctr inactive
Cn1c(=O)c(=O)n(C)c2cc(N3CCOCC3)c(NS(=O)(=O)c3ccc(Br)cc3)cc21	none
CC(C)CCN(C(=O)c1ccccn1)c1c(N)n(Cc2ccccc2)c(=O)[nH]c1=O	none (no result: SUMO HTRF inh)
O=C(COC(=O)/C=C/c1ccco1)Nc1ncc(Cl)cc1Cl	Scp-1 inhibitor 57 | Scp1 confirm 56 | Scp-1 MG ctr inactive | Scp1 DSF inactive
C[C@H]1CN([C@@H](C)CO)C(=O)Cc2cc(NS(=O)(=O)c3cn(C)cn3)ccc2O[C@@H]1CN(C)C(=O)Nc1ccc(F)cc1	Scp-1 inhibitor 73 (no result: SUMO HTRF inh) | Scp1 confirm 37 | Scp-1 MG ctr inactive | Scp1 DSF inactive
COc1ccc(-c2csc3[nH]c(=S)n(-c4ccccc4)c(=O)c23)cc1OC	none
CCn1c(Cc2ccc(OC)cc2)nnc1SCc1nc2ccccc2c(=O)[nH]1	none
CN(c1c[nH]c(=O)[nH]c1=O)C1CCCCC1	none
COc1ccc(NC2CCCN(C(=O)c3cc(CC(C)C)nc(N)n3)C2)cc1 (stereo not drawn)	none
Cc1ccc(C(=O)c2coc3c2C(=O)C(=O)c2ccccc2-3)cc1	none
COCCN(C(=O)c1cc(-c2ccco2)nc2ccccc12)c1c(N)n(Cc2ccccc2)c(=O)[nH]c1=O	Scp-1 inhibitor 64.1 (no result: SUMO HTRF inh) | Scp1 confirm 57.7 | Scp-1 MG ctr inactive | Scp1 DSF inactive
CCCOP(=O)(c1ccc(N(C)C)cc1)C(O)c1ccc(N(C)C)cc1 (stereo not drawn)	none
CN(C)CCOCCOc1ccccc1-c1ccccc1	none
CCNc1nc(C)c(CN(C(C)=O)c2ccccc2)nc1C#N	none
CCOc1ccc(/C=C2\SC(=O)N(c3ccc(O)cc3)C2=O)cc1OC	none (no result: DNMT1 inh, SUMO1 PPI mod, STEP inh, LMPTP block)
Cc1c(O)ccc2c(CN3CCN(Cc4ccccc4)CC3)cc(=O)oc12	none
CCC(NS(=O)(=O)c1ccc2c(c1)NC(=O)C(C)C(=O)N2)c1cccs1 (stereo not drawn)	none | Scp1 confirm inactive | Scp-1 MG ctr inactive
CCCN(CC(=O)Nc1ccccc1C)C(=O)C1CC(=O)N(Cc2ccccc2)C1 (stereo not drawn)	none (no result: SUMO HTRF inh) | Scp1 confirm inactive | Scp-1 MG ctr inactive
COc1ccc(C(=O)Nc2cnc3sc(C)nn3c2=O)cc1	Scp-1 inhibitor 51.4 | Scp1 confirm inactive | Scp-1 MG ctr inactive
CC(C)Nc1ncnc2[nH]ncc12	none (no result: SUMO HTRF inh)
COC1=Nc2ccccc2/C=C\c2ccccc21	none (no result: SUMO HTRF inh, Scp-1 inhibitor)
CCCCCCCCCCCCOC1OC(CO)C(O)C(O)C1NC(C)=O (stereo not drawn)	none
CCc1nc2ccc(C(=O)NCCc3ccco3)cc2nc1CC	none
COc1cc(OC)c2ccc(=O)oc2c1C(CC(=O)N1CCCC(C)C1)c1ccc2c(c1)OCO2 (stereo not drawn)	Scp-1 inhibitor 56 | Scp1 confirm 54 | Scp-1 MG ctr inactive | Scp1 DSF inactive
CCOc1ccc(OCc2ccc(C(=O)NN)o2)cc1	none
C=CCNC(=O)c1ccc(C2SCC(=O)N2Cc2ccco2)cc1 (stereo not drawn)	Scp-1 inhibitor 69 | Scp1 confirm 53 | Scp-1 MG ctr inactive | Scp1 DSF inactive
O=C(O)c1ccc(CSc2n[nH]c(-c3ccco3)n2)cc1	Scp-1 inhibitor 52 | Scp1 confirm 32 | Scp-1 MG ctr inactive | Scp1 DSF inactive
Cc1ccc(C(=O)O)cc1NC(=O)c1ccc2c(c1)C(=O)N(c1ccc([N+](=O)[O-])cc1)C2=O	Scp-1 inhibitor 67 | Scp1 confirm 62 | Scp-1 MG ctr inactive | Scp1 DSF inactive
CCc1c(C)c2ccc(OC(C)C(=O)NC(Cc3c[nH]c4ccc(O)cc34)C(=O)O)c(C)c2oc1=O (stereo not drawn)	none
Cc1cc(C)cc(OCCn2nnc3ccccc32)c1	Scp-1 inhibitor 62 | Scp1 confirm inactive | Scp-1 MG ctr inactive
COCCN(C(=O)COC(=O)/C=C/c1ccc(C(F)(F)F)cc1)c1c(N)n(Cc2ccccc2)c(=O)[nH]c1=O	Scp-1 inhibitor 58.4 (no result: SUMO HTRF inh) | Scp1 confirm inactive | Scp-1 MG ctr inactive
Cc1cc(C(=O)NCc2ccc(Cl)cc2)n(-c2ccccc2)n1	none
